{"source": "paper PMC9118414", "about": "(ACS Omega, 2022)", "experiment_in_all_cases": "Acute cytotoxicity, sulforhodamine B", "assay_type_in_all_cases": "cell-based", "key": {"[1]": {"tested_on": "HL60 promyelocytic leukemia", "details": "Homo sapiens, HL-60, 72 h, read-out: IC50 on cell viability, HL60"}, "[2]": {"tested_on": "PC3 prostate adenocarcinoma", "details": "Homo sapiens, 72 h, read-out: IC50 on cell viability, PC3"}, "[3]": {"tested_on": "peripheral blood mononuclear cells (PBMC)", "details": "Homo sapiens, 72 h, read-out: IC50 on cell viability, PBMC", "outline": "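PBMC were collected from healthy volunteers and kept in RPMI 1640 with 10% FBS and antibiotics at 37 °C, 5% CO2. 1.0 × 10^5 cells were exposed to various test-compound concentrations for 72 h. Viability read by sulforhodamine B assay. IC50 derived by curve fitting; values are means of three independent experiments.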"}, "[4]": {"tested_on": "A549 nonsmall cell lung carcinoma", "details": "Homo sapiens, A549, 72 h, read-out: IC50 on cell viability, A549"}, "[5]": {"tested_on": "HEK293 human embryonic kidney cells", "details": "HEK293, 72 h, read-out: IC50 on cell viability, HEK293"}}}
{"smiles": "COc1cccc2c1C(=O)c1c(O)c3c(c(O)c1C2=O)C[C@@](O)(C(=O)CO)C[C@@H]3O[C@H]1C[C@H](N)[C@H](O)[C@H](C)O1", "note": "[Doxorubicin]", "values": [{"measurement": "IC50", "setting": "[1]", "result": "70 ± 40", "unit": "nM"}, {"measurement": "IC50", "setting": "[2]", "result": "2700 ± 1300", "unit": "nM"}, {"measurement": "IC50", "setting": "[3]", "result": "5200 ± 1800", "unit": "nM"}, {"measurement": "IC50", "setting": "[4]", "result": "1800 ± 900", "unit": "nM"}, {"measurement": "IC50", "setting": "[5]", "result": "4800 ± 2000", "unit": "nM"}]}
